From ChEMBL document CHEMBL1124777, “Specific bradycardic agents. 1. Chemistry, pharmacology, and structure-activity relationships of substituted benzazepinones, a-new class of compounds exerting antiischemic properties” (1990)
Values after ≈ are worked out from the molar mass of the structure shown.

How the values were obtained:
Rattus norvegicus = assay: Bradycardic activity measured as a percentage decrease of heart rate after 5 mg/kg intravenous administration in anesthetized rats; assay type: functional
Method in brief: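 Male Chbb:THOM rats (200–250 g) were anesthetized with pentobarbital sodium 50 mg/kg ip, with tracheal cannulation and artificial respiration. Heart rate was recorded continuously by an ECG-triggered beat-to-beat tachograph. Dose was 5 mg/kg iv via the jugular vein. Rate was read at 2, 5 and 20 min, and the reduction taken at 5 min.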

[1] = Ratio between the EC30 values of atrial contractility and atrial rate; assay type: functional, Cardiac atrium
Method in brief: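 Isolated guinea pig atria (300–500 g, either sex) in modified Tyrode's gassed with 98% O2/2% CO2, resting tension 1 g, isometric recording. Rate measured in spontaneously beating atria at 37 °C after ≥30 min equilibration. Contractility (g) measured in left atria paced at 2.5 Hz (3 ms pulses, 1.5× threshold), 30 °C, 20 min equilibration. EC30 is the concentration lowering the predrug value by 30%.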

Cavia porcellus [2] = species on record: Cavia porcellus; assay: Evaluated in vitro for the effect on spontaneous atrial rate in isolated guinea pig atria; assay type: functional; settings: Cardiac atrium
Method in brief: (§1)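 Spontaneously beating guinea pig atria (either sex, 300–500 g) were held in modified Tyrode's solution gassed with 98% O₂/2% CO₂, at 1 g resting tension and 37 °C. Equilibration lasted at least 30 min, until rate varied by no more than 5 beats/min. Recording was isometric. EC₃₀ is the concentration lowering predrug rate by 30%, given with 95% confidence limits.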

[3] = Ratio between the EC30 values of aortic contracture and atrial rate; assay type: functional, Cardiac atrium
Method in brief: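 Guinea pig atria (300–500 g, either sex) in modified Tyrode's gassed with 98% O2/2% CO2, resting tension 1 g. Rate measured in spontaneously beating atria at 37 °C after at least 30 min equilibration. Rabbit aortic strips contracted with 40 mM KCl plus 1.8 mM CaCl2 to a plateau. EC30 is the concentration relaxing the contracture, or lowering the predrug rate, by 30%.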

Cavia porcellus [4] = species on record: Cavia porcellus; assay: Evaluated in vitro for its effect on atrial contractility in electrically stimulated isolated guinea pig left atria; settings: Cardiac atrium
Oryctolagus cuniculus = species on record: Oryctolagus cuniculus; assay: Evaluated in vitro for the effect on K+ induced aortic contraction in isolated aortic strips of rabbit; assay type: functional; settings: Aorta
Felis catus [5] = assay: Evaluated in vivo for bradycardic activity in anesthetized cat as a measure of % decrease of heart rate after 1 mg/Kg intravenous administration of the compound.; assay type: functional
Felis catus [6] = assay: Evaluated in vivo for bradycardic activity in anesthetized cat as a measure of percent decrease of heart rate after 1 mg/kg intravenous administration; assay type: functional
Cavia porcellus [7] = species on record: Cavia porcellus; assay: Evaluated in vitro for the effect on spontaneous rate in isolated guinea pig atria; assay type: functional; method in brief: as §1

Row | SMILES | Decrease (Rattus norvegicus) [%] | further results
1 | COc1ccc(NCCCN(C)CCCN2CCc3cc(OC)c(OC)cc3CC2=O)cc1OC | -51 | –
2 | COc1ccc(OCCN(C)CCCN2CCc3cc(OC)c(OC)cc3CC2=O)cc1OC.Cl | -59 | –
3 | COc1ccc(CCN(CCCN2CCc3cc(OC)c(OC)cc3CC2=O)C(C)=O)cc1OC | -3 | –
4 | COc1cc2c(cc1OC)CC(=O)N(CCCN(C)CCc1ccc(Cl)c(Cl)c1)CC2.Cl.Cl | -47 | –
5 | COc1ccc(N(C)CCCN2CCc3cc(OC)c(OC)cc3CC2=O)cc1OC | -17 | –
6 | COc1ccc(SCCN(C)CCCN2CCc3cc(OC)c(OC)cc3CC2=O)cc1OC.Cl | -44 | –
7 | COc1ccc(CCN(C)CCCCN2CCc3cc(OC)c(OC)cc3CC2=O)cc1OC.Cl | -33 | –
8 | COc1ccc(CCN(C)CC(C)CN2CCc3cc(OC)c(OC)cc3CC2=O)cc1OC.Cl (stereo not drawn) | -43 | –
9 | COc1ccc(CCN(C)CCC[C@@](C#N)(c2ccc(OC)c(OC)c2)C(C)C)cc1OC [(S)-VERAPAMIL] | – | Ratio [1]: 0.88; EC30 (Cavia porcellus [2]): 0.0694 µg/mL (≈ 0.153 µM); Ratio [3]: 0.409; EC30 (Cavia porcellus [4]): 0.0611 µg/mL (≈ 0.134 µM); EC30 (Oryctolagus cuniculus): 0.0284 µg/mL (≈ 0.0625 µM)
10 | COc1ccc(CCN(C)CCCN2CCc3cc(OC)c(OC)cc3CC2=O)cc1OC.Cl [ZATEBRADINE HYDROCHLORIDE] | -56 | Ratio [1]: 3600; EC30 (Cavia porcellus [2]): 0.03 µg/mL; Ratio [3]: 500; Decrease (Felis catus [5]): -56%; EC30 (Cavia porcellus [4]): 108 µg/mL; EC30 (Oryctolagus cuniculus): 15 µg/mL
11 | COc1ccc(CCN(C)CCCN2CCc3cc4c(cc3CC2=O)OCCO4)cc1OC.Cl | -49 | –
12 | COC(=O)C1=C(C)NC(C)=C(C(=O)OC)C1c1ccccc1[N+](=O)[O-] [NIFEDIPINE] | – | Ratio [1]: 0.135; EC30 (Cavia porcellus [2]): 0.11 µg/mL (≈ 0.318 µM); Ratio [3]: 0.036; EC30 (Cavia porcellus [4]): 0.0149 µg/mL (≈ 0.043 µM); EC30 (Oryctolagus cuniculus): 0.00397 µg/mL (≈ 0.0115 µM)
13 | COc1cc2c(cc1OC)CC(=O)N(CCCN(C)CCc1ccc(N(C)C)cc1)CC2.Cl.Cl | -60 | –
14 | COc1ccc(CCCN(C)CCCN2CCc3cc(OC)c(OC)cc3CC2=O)cc1OC.Cl | -55 | –
15 | COc1ccc(CCCCCN(C)CCCN2CCc3cc(OC)c(OC)cc3CC2=O)cc1OC.Cl | -36 | –
16 | COc1ccc2c(c1)CCN(CCCN(C)CCc1ccc(OC)c(OC)c1)C(=O)C2.Cl | -31 | –
17 | COc1ccc(CCN(C)CC(O)CN2CCc3cc(OC)c(OC)cc3CC2=O)cc1OC (stereo not drawn) | -28 | –
18 | COc1ccc(CCN(CCCN2CCc3cc(OC)c(OC)cc3CC2=O)CCc2ccc(OC)c(OC)c2)cc1OC | -28 | –
19 | COc1ccc(CCCCN(C)CCCN2CCc3cc(OC)c(OC)cc3CC2=O)cc1OC.Cl | -46 | –
20 | COc1ccc(CCSCCCN2CCc3cc(OC)c(OC)cc3CC2=O)cc1OC | 1 | –

Row | SMILES | Decrease (Rattus norvegicus) [%] | further results
21 | COc1ccc(CCN(C)CCCN2CCCc3cc(OC)c(OC)cc3C2=O)cc1OC | – | Decrease (Felis catus [5]): -8%
22 | COc1ccc(OCCCCN(C)CCCN2CCc3cc(OC)c(OC)cc3CC2=O)cc1OC.Cl | -37 | –
23 | COc1cc2c(cc1OC)CC(=O)N(CCCN(C)CCc1ccc(OS(C)(=O)=O)cc1)CC2.Cl | -46 | –
24 | COc1ccc(CCNCCCN2CCc3cc(OC)c(OC)cc3CC2=O)cc1OC.Cl | -66 | –
25 | COc1ccc(CCN(C)CCCN2CCc3cc(OC)c(OC)cc3CC2=O)cc1.Cl | -42 | –
26 | CCCCOc1ccc(CCN(C)CCCN2CCc3cc(OC)c(OC)cc3CC2=O)cc1 | -55 | –
27 | COc1ccc(CCN(C)CCCN2CCc3cc(C)c(C)cc3CC2=O)cc1OC.Cl.Cl | -49 | –
28 | COc1ccc(CCN(C)CCCN2CCc3ccccc3CC2=O)cc1OC.Cl | -35 | –
29 | COc1cc2c(cc1OC)CC(=O)N(CCCN(C)CCc1cc(OC)c(OC)c(OC)c1)CC2.Cl | -21 | –
30 | COc1ccc(CCN(C)CCN2CCc3cc(OC)c(OC)cc3CC2=O)cc1OC.Cl | -13 | –
31 | COc1ccc(CCN(C)CCCN2CCc3c(C)c(C)c(C)c(C)c3CC2=O)cc1OC.Cl | -41 | –
32 | COc1cc2c(cc1O)CC(=O)N(CCCN(C)CCc1ccc(OC)c(OC)c1)CC2 | -29 | –
33 | COc1ccc(CN(C)CCCN2CCc3cc(OC)c(OC)cc3CC2=O)cc1OC | -26 | –
34 | COc1ccc(SCCCN(C)CCCN2CCc3cc(OC)c(OC)cc3CC2=O)cc1OC.Cl | -47 | –
35 | COc1ccc(CCN(C)CCCN2CCc3ccc(OC)c(OC)c3CC2=O)cc1OC.Cl | -34 | –
36 | COc1cc2c(cc1OC)CC(=O)N(CCCN(C)CCc1ccc([N+](=O)[O-])cc1)CC2.Cl | -41 | –
37 | COc1cc2c(cc1O)CCN(CCCN(C)CCc1ccc(OC)c(OC)c1)C(=O)C2.Cl | -47 | –
38 | COc1cc2c(cc1OC)CC(=O)N(CCCN(C)CCc1ccccc1)CC2.Cl.Cl | -52 | –
39 | COc1cc2c(cc1OC)CC(=O)N(CCCN(C)CCc1c(Cl)cccc1Cl)CC2.Cl.Cl.Cl.Cl | -13 | –
40 | COc1cc2c(cc1OC)CC(=O)N(CCCN(C)CCc1ccc(N)cc1)CC2 | -30 | –

Row | SMILES | Decrease (Rattus norvegicus) [%] | further results
41 | COc1cc2c(cc1OC)CC(=O)N(CCCN(C)CCc1ccc(O)cc1)CC2.Cl | -33 | –
42 | COc1cc2c(cc1OC)CC(=O)N(CCCN(C)CCc1ccc(OCc3ccccc3)cc1)CC2 | -27 | –
43 | COc1ccc(CCN(C)CCCN2Cc3cc(OC)c(OC)cc3C2=O)cc1OC.Cl | – | Ratio [1]: 154; Decrease (Felis catus [6]): -16%; EC30 (Cavia porcellus [7]): 0.608 µg/mL; Ratio [3]: 35; EC30 (Cavia porcellus [4]): 93.6 µg/mL; EC30 (Oryctolagus cuniculus): 21.3 µg/mL
44 | COc1ccc([C@@H]2Sc3ccccc3N(CCN(C)C)C(=O)[C@@H]2OC(C)=O)cc1 [DILTIAZEM] | – | Ratio [1]: 19.5; EC30 (Cavia porcellus [2]): 0.14 µg/mL (≈ 0.338 µM); Ratio [3]: 0.53; EC30 (Cavia porcellus [4]): 2.73 µg/mL (≈ 6.59 µM); EC30 (Oryctolagus cuniculus): 0.0741 µg/mL (≈ 0.179 µM)
45 | COc1ccc(CCN(C)CCCN2CCc3cc(O)c(O)cc3CC2=O)cc1OC | -30 | –
46 | CCCN(CCCN1CCc2cc(OC)c(OC)cc2CC1=O)CCc1ccc(OC)c(OC)c1.Cl | -56 | –
47 | COc1ccc(CCN(C)CCCN2CCc3c(OC)ccc(OC)c3CC2=O)cc1OC.Cl | -21 | –
48 | COc1ccc(CCS(=O)(=O)CCCN2CCc3cc(OC)c(OC)cc3CC2=O)cc1OC | -1 | –
49 | COc1ccc(CC[S+]([O-])CCCN2CCc3cc(OC)c(OC)cc3CC2=O)cc1OC (stereo not drawn) | -4 | –
50 | CCOC(=O)N(CCCN1CCc2cc(OC)c(OC)cc2CC1=O)CCc1ccc(OC)c(OC)c1 | -8 | –
51 | C=CCN(CCCN1CCc2cc(OC)c(OC)cc2CC1=O)CCc1ccc(OC)c(OC)c1.Cl | -65 | –
52 | COc1ccc(CCN(C)CCCN2CCc3cc4c(cc3CC2=O)OCO4)cc1OC.Cl | -42 | –
53 | COc1ccc(CC[N+](C)(C)CCCN2CCc3cc(OC)c(OC)cc3CC2=O)cc1OC.[I-] | -9 | –
54 | COc1ccc(OCCCN(C)CCCN2CCc3cc(OC)c(OC)cc3CC2=O)cc1OC.Cl | -63 | –
55 | COc1ccc(CCN(C)CCCN2CCc3cc(OC)c(OC)cc3C2=O)cc1OC.Cl | – | Decrease (Felis catus [5]): -29%
56 | COc1cc2c(cc1OC)CC(=O)N(CCCN(C)CCc1ccc(C(C)(C)C)cc1)CC2.Cl.Cl | -58 | –
57 | COc1cc(OC)c(CCN(C)CCCN2CCc3cc(OC)c(OC)cc3CC2=O)c(OC)c1.Cl | -25 | –
58 | COc1ccc(NCCN(C)CCCN2CCc3cc(OC)c(OC)cc3CC2=O)cc1OC | -39 | –
59 | COc1cc2c(cc1OC)CC(=O)N(CCCN(C)CCc1ccc(Cl)cc1)CC2.Cl | -55 | –
60 | COc1ccc2c(c1)CC(=O)N(CCCN(C)CCc1ccc(OC)c(OC)c1)CC2.Cl.Cl | -44 | –
